Measurements published in ChEMBL document CHEMBL5029184, “Colloidal Aggregators in Biochemical SARS-CoV-2 Repurposing Screens” (J Med Chem, 2021).

What was measured:
[1] = species on record: Sus scrofa; assay: Inhibition of porcine heart malate dehydrogenase assessed as reduction in enzyme inhibition at 3 times IC50 preincubated for 5 min followed by nicotinamide adenine dinucleotide addition and monitered for 90 sec in presence of 0.01% Triton-X100 by spectrophotometric method relative to control; type: tissue-based; design: scale not given: the % may be the effect or the level left
How it was run: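 After a 5 min room-temperature incubation, the rate was read over 90 s and compared with the negative control. The value is the percent change in inhibition with detergent; triplicate.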

[2] = Inhibition of porcine heart malate dehydrogenase preincubated for 5 min followed by nicotinamide adenine dinucleotide addition and monitered for 90 sec by spectrophotometric method; type: tissue-based, Sus scrofa
How it was run: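 Porcine heart MDH was used at 2 nM final in 50 mM KPi pH 7 at room temperature. Compound was added from 100× DMSO stock (1% DMSO final) and incubated 5 min. Reactions were followed 90 s spectrophotometrically, with initial rates divided by the negative-control rate. Concentration–response used three replicates per concentration to give IC50 and Hill slope.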

[3] = species on record: Sus scrofa; assay: Inhibition of porcine heart malate dehydrogenase assessed as critical aggregation concentration preincubated for 5 min followed by nicotinamide adenine dinucleotide addition and monitered for 90 sec by spectrophotometric method; type: tissue-based
[4] = molecular target: T1, Angiotensin-converting enzyme 2 (Homo sapiens, UniProt Q9BYF1); assay: Inhibition of recombinant human ACE2 using MCA-Tyr-Val-Ala-Asp-Ala-Pro-Lys(DNP)-OH as substrate preincubated for 15 mins followed by substrate addition and measured upto 15 mins by fluorescence assay
[5] = Inhibition of SARS-COV2 N-terminal MBP-tagged 3CL protease using DABCYL-KTSAVLQSGFRKME-EDANS as substrate measured upto 30 mins by FRET assay; design: species or system Severe acute respiratory syndrome coronavirus 2
[6] = Inhibition of SARS CoV2 C-terminal His6-tagged 3CL protease (3264 to 3569 residues) expressed in Escherichia coli BL21 DE3 using rr-K(MCA)-ATLQAIAS-K(DNP)-COOH preincubated for 1 hr followed by substrate addition and measured after 1 hr in presence of 0.05% Tween-20; design: species or system Severe acute respiratory syndrome coronavirus 2
How it was run: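 Purified recombinant 3CL-Pro at 50 nM final with quenched fluorogenic peptide at 10 μM final (KM), in 20 mM Tris, 150 mM NaCl, 1 mM EDTA, 1 mM DTT, 0.05% Tween-20, pH 7.4. Drug and enzyme were preincubated 1 h at 37 °C, then substrate was added and fluorescence followed 1 h.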

[7] = Inhibition of SARS-Cov2 N-terminal full-length MBP-tagged 3CL protease expressed in Escherichia coli using DABCYL-KTSAVLQSGFRKME-EDANS as substrate preincubated for 30 mins followed by substrate addition and measured after 3 hrs by fluorescence assay; design: species or system Severe acute respiratory syndrome coronavirus 2
[8] = Inhibition of SARS-COV2 main protease; design: species or system Severe acute respiratory syndrome coronavirus 2
[9] = molecular target: T1, Angiotensin-converting enzyme 2; assay: Inhibition of recombinant SARS-COV2 His-tagged S-RBD binding to recombinant human ACE2 expressed in HEK293T cells incubated for 0.5 hrs by alpha screen assay; type: cell-based

T1 sequence (Q9BYF1 whole entry): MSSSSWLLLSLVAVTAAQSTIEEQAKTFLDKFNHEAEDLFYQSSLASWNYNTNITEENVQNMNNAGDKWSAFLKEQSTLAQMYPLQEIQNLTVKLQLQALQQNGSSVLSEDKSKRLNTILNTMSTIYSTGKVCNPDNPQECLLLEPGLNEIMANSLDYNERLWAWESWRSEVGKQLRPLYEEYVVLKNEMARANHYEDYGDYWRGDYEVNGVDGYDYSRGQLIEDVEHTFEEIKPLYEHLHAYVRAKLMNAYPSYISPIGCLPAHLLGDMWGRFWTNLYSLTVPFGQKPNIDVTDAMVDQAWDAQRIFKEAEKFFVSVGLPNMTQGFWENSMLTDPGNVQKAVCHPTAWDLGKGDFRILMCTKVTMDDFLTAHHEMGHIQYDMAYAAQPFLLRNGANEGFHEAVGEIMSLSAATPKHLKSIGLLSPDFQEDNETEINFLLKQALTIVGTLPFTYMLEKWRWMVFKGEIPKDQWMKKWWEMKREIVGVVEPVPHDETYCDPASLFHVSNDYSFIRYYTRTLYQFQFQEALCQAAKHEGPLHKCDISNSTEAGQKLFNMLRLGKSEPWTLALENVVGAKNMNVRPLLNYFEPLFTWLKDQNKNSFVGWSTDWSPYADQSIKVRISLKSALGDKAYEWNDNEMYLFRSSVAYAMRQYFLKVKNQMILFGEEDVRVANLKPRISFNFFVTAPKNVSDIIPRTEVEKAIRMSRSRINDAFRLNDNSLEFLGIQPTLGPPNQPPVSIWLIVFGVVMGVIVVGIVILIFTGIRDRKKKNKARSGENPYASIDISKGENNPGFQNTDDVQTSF

Row | Structure (SMILES) | Activity [1] | IC50 [2] | CAC [3] | IC50 [4] | IC50 [5] | IC50 [6] | IC50 [7] | IC50 [8] | IC50 [9]
1 | Cc1cc(-c2ccc(/N=N/c3ccc4c(S(=O)(=O)O)cc(S(=O)(=O)O)c(N)c4c3O)c(C)c2)ccc1/N=N/c1ccc2c(S(=O)(=O)O)cc(S(=O)(=O)O)c(N)c2c1O [EVANS BLUE] | 64% | 0.01 µM | – | – | – | – | – | – | –
2 | CC(C)=CC[C@@H](O)C1=CC(=O)c2c(O)ccc(O)c2C1=O | 92% | – | 7.7 µM | – | – | – | – | – | –
3 | COc1ccc(-c2ccc3cc(C(=O)O)ccc3c2)cc1C12CC3CC(CC(C3)C1)C2 | 77% | 14 µM | 9.2 µM | – | – | – | – | – | –
4 | C[C@@H](NCCCc1cccc(C(F)(F)F)c1)c1cccc2ccccc12 | 81% | 74 µM | 53 µM | 28.2 µM | – | – | – | – | –
5 | COc1c2ccc(-c3ccccc3)oc-2cc(=O)c1C [DRACORHODIN] | 86% | 7.7 µM | 22 µM | – | – | – | – | – | –
6 | Brc1c(Br)c(Br)c2[nH]nnc2c1Br [TETRABROMOBENZOTRIAZOLE] | 61% | 14.6 µM | – | – | 4 µM | – | – | – | –
7 | Cc1c(-c2ccc(O)cc2)n(Cc2ccc(OCCN3CCCCCC3)cc2)c2ccc(O)cc12 | 70% | – | – | – | – | – | – | – | –
8 | Cc1c(C)c2c(c(C)c1O)CCC(C)(CCCC(C)CCCC(C)CCCC(C)C)O2 (stereo not drawn) [alpha-TOCHOPHEROL] | 69% | 0.079 µM | 1.5 µM | – | – | – | – | – | –
9 | Cc1cc(O)c2c(c1)C(=O)c1cc(O)cc(O)c1C2=O [EMODIN] | – | 12.7 µM | 6 µM | – | – | – | – | – | –
10 | Cc1cc2c(C(C)C)c(O)c(O)c(C=O)c2c(O)c1-c1c(C)cc2c(C(C)C)c(O)c(O)c(C=O)c2c1O [GOSSYPOL] | 92% | 0.82 µM | 34 µM | – | – | > 200 µM | 39.8 µM | – | –
11 | c1ccc(-c2ccc(C(c3ccccc3)n3ccnc3)cc2)cc1 (stereo unspecified) [BIFONAZOLE] | – | 17 µM | – | – | – | – | – | – | –
12 | Cc1cc(O)c2c(=O)c3c(O)cc(O)c4c5c(O)cc(O)c6c(=O)c7c(O)cc(C)c8c1c2c(c34)c(c78)c65 [HYPERICIN] | 83% | 0.15 µM | 0.3 µM | – | – | – | – | 19.3 µM | –
13 | O=c1c(O)c(-c2cc(O)c(O)c(O)c2)oc2cc(O)cc(O)c12 [MYRICETIN] | – | – | 7.4 µM | – | – | – | – | – | 10 µM
14 | COC(=O)C1=C(C)NC(C)=C(C(=O)OCCN2CCN(C(c3ccccc3)c3ccccc3)CC2)C1c1cccc([N+](=O)[O-])c1 (stereo unspecified) [MANIDIPINE 6300] | 92% | 2 µM | 2.8 µM | – | – | > 100 µM | – | – | –
15 | Oc1c(I)cc(Cl)c2cccnc12 [CLIOQUINOL] | 57% | 4.3 µM | – | – | – | – | – | – | –
16 | COC(=O)C1=C(C)NC(C)=C(C(=O)OC(C)(C)CN(C)CCC(c2ccccc2)c2ccccc2)C1c1cccc([N+](=O)[O-])c1 (stereo unspecified) [LERCANIDIPINE] | 95% | 2.2 µM | 4 µM | – | – | > 200 µM | – | – | –
17 | O=C1c2c(O)cccc2Cc2cccc(O)c21 [ANTHRALIN] | 93% | 2.5 µM | 4.5 µM | – | – | – | – | – | –
18 | C/C(=C\c1ccc(C(=O)O)cc1)c1ccc2c(c1)C(C)(C)CCC2(C)C | 83% | 4.4 µM | 5.2 µM | – | – | > 200 µM | 35.5 µM | – | –
19 | O=C1C=C2CC3(O)COc4c(ccc(O)c4O)C3=C2C=C1O (stereo unspecified) [HEMATEIN] | 24% | 7.6 µM | 123 µM | – | – | > 200 µM | – | – | 10 µM
20 | O=C(O)c1ccc(N2C(=O)/C(=C\c3ccc(-c4ccc([N+](=O)[O-])cc4)o3)C=C2c2ccccc2)cc1 | 75% | 0.36 µM | 6.2 µM | – | 18.3 µM | 100 µM | – | – | –
21 | CC(C)(C)[C@H]1CC[C@H](CC2=C(O)C(=O)c3ccccc3C2=O)CC1 [BUPARVAQUONE] | 90% | 8.2 µM | 32 µM | – | – | – | – | – | –
22 | O=C(O)c1cccc(CN2C(=O)/C(=C(\c3ccccc3)c3ccc(Cl)cc3)c3ccccc32)c1 | 22% | 24 µM | 49 µM | – | – | > 200 µM | 35.5 µM | – | –
